Our source for the IC50 and selectivity ratio values is ChEMBL document CHEMBL1154767, “Reversal agent and linker variants of reversed chloroquines: activities against Plasmodium falciparum” (J Med Chem, 2010).

Series [1] concerns Plasmodium falciparum. Put plainly: Antimalarial activity against chloroquine-sensitive Plasmodium falciparum D6 after 72 hrs by fluorescence based method. The series is classed as functional, organism-based. As to conditions: D6, 72 h. Summed up:
(§1)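 Asynchronous parasite cultures diluted with uninfected erythrocytes in RPMI-1640 plus 0.5% Albumax II to 0.2% parasitemia, 2% hematocrit. Drugs diluted from 10 mM DMSO stock, final 0 to 10^-4 M, triplicate wells. After 72 h under standard culture conditions, read by SYBR Green I fluorescence (ex 497, em 520 nm). IC50 from nonlinear regression of fluorescence vs log[drug].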

In series [2] the test system is Plasmodium falciparum. Briefly: Antimalarial activity against chloroquine-resistant Plasmodium falciparum Dd2 after 72 hrs by fluorescence based method. The series is classed as functional, organism-based. To be noted: Dd2, 72 h. Summed up: as §1
A short description of series [3]: Therapeutic index, ratio of IC50 for C57B1/6J mice (Mus musculus) splenic lymphocyte to IC50 for chloroquine-sensitive Plasmodium falciparum D6. To be noted: read-out: TI.
Series [4] in a line: Therapeutic index, ratio of IC50 for C57B1/6J mice (Mus musculus) splenic lymphocyte to IC50 for chloroquine-resistant Plasmodium falciparum Dd2. To be noted: read-out: TI.

`CN(CCCNc1ccnc2cc(Cl)ccc12)CCCN1c2ccccc2CCc2ccccc21`: the IC50 was 3 nM with Plasmodium falciparum [1] and 5 nM in the series on Plasmodium falciparum [2].

For `Clc1ccc2c(NCCCNCCN(c3ccccc3)c3ccccc3)ccnc2c1`, the IC50 in the series with Plasmodium falciparum [1] turned out to be 26 nM; in the series on Plasmodium falciparum [2], 27 nM.

In the case of `Clc1ccc2c(NCCN(CCN(Cc3ccccc3)Cc3ccccc3)CCN(Cc3ccccc3)Cc3ccccc3)ccnc2c1`, the IC50 is 2 nM with Plasmodium falciparum [1] and 5 nM in the series with Plasmodium falciparum [2].

Regarding `O=C(CN(CCNc1ccnc2cc(Cl)ccc12)CC(=O)N(c1ccccc1)c1ccccc1)N(c1ccccc1)c1ccccc1`, the IC50 in the series on Plasmodium falciparum [1] worked out at 30 nM; in the series on Plasmodium falciparum [2], 52 nM.

Take `Clc1ccc2c(NCCNCCCN(Cc3ccccc3)Cc3ccccc3)ccnc2c1`: the IC50 with Plasmodium falciparum [1] was 7 nM; with Plasmodium falciparum [2] it was 16 nM.

In the case of `Clc1ccc2c(NCCCNCCN(Cc3ccccc3)Cc3ccccc3)ccnc2c1`, the IC50 in the series with Plasmodium falciparum [1] came to 2 nM; in the series on Plasmodium falciparum [2], 6 nM.

In the case of `Clc1ccc2c(NCCNCCN(Cc3ccccc3)Cc3ccccc3)ccnc2c1`, the results for the 50% inhibitory concentration (IC50) with Plasmodium falciparum [1] and in the series with Plasmodium falciparum [2] were 10 nM and 16 nM, respectively.

On to `Clc1ccc2c(NCCCNCCCCN(Cc3ccccc3)Cc3ccccc3)ccnc2c1`, for which the figures for the IC50 in the series with Plasmodium falciparum [1] and in the series with Plasmodium falciparum [2] were 8 nM and 11 nM, respectively.

Take `Clc1ccc2c(NCCCNCCCN(Cc3ccccc3)Cc3ccccc3)ccnc2c1`: the results for the IC50 with Plasmodium falciparum [1] and in the series with Plasmodium falciparum [2] were 23 nM and 34 nM, respectively.

`O=C(CNCCNc1ccnc2cc(Cl)ccc12)N(c1ccccc1)c1ccccc1`: the IC50 in the series with Plasmodium falciparum [1] amounted to 5 nM; with Plasmodium falciparum [2] it was 13 nM. For the same molecule, the values for the selectivity ratio in series [3] and in series [4] were 12000 and 4800, respectively.

Regarding `O=C(CN1CCN(c2ccnc3cc(Cl)ccc23)CC1)N(c1ccccc1)c1ccccc1`, the IC50 in the series with Plasmodium falciparum [1] is 49 nM; in the series with Plasmodium falciparum [2] it was 101 nM.

As for `Clc1ccc2c(N3CCN(CCN(Cc4ccccc4)Cc4ccccc4)CC3)ccnc2c1`, the IC50 in the series with Plasmodium falciparum [1] was 52 nM; in the series on Plasmodium falciparum [2] it was 115 nM.

As for `O=C(CNCCNc1ccnc2cc(Cl)ccc12)N(Cc1ccccc1)Cc1ccccc1`, the IC50 in the series with Plasmodium falciparum [1] stood at 14 nM; in the series on Plasmodium falciparum [2], 16 nM.

Usually IC50 stands for the midpoint of a concentration-inhibition curve.
